High-throughput results as filed in PubChem.
FAS-TE inh: blocks the thioesterase domain of human fatty acid synthase | recombinant FAS-TE, OMFH fluorogenic substrate, fluorescence endpoint | P49327 | inhibition, % at 15 µM | AID 602261 | actives 0.67% (n = 360,000);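 active means compounds whose normalised, plate-corrected inhibition of enzyme fluorescence in the single-dose primary screen is 50% or more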;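 further: 0% = DMSO with enzyme and 100% = substrate without enzyme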
CendR NRP1 mod: alters CendR peptide binding to human NRP-1. O14786. FAM-RPARPAR peptide binding to NRP-1, fluorescence polarization. inhibition, % at 25 µM. actives 0.85% (n = 360,000). AID 602438;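 active means inhibition or corrected inhibition above about 18%, plus a signal ratio from 0.5 to 1.5, limit read from the data, passing the limit was not always enough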
CaV13 FRET inh: Primary screen for inhibitors of IQ motif and Ca2+-dependent inactivation inhibitor domain binding in CACNA1D, Förster resonance energy transfer in living cells, …. actives 0.098% (n = 340,000). AID 743397. HEK cells, CFP/YFP FRET ICDI-IQ, plate reader, 10 min; percent FRET-ratio fall versus neutral wells. inhibition, % at 12.3 µM;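 active means mean replicate inhibition of at least 30% and at least 1% of replicates passing that level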;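 further: 0% = median of the neutral control wells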
ADAM10 inh: inhibits human ADAM10; O14672; recombinant ADAM10, EDANS/DABCYL FRET peptide cleavage, 3 h; inhibition, % at 7 µM; actives 0.62% (n = 370,000); AID 720582;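 active means inhibition above a per-campaign cutoff equal to the mean of compounds falling between control-based bounds plus 3 SD, cut at about 20% in these data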;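 further: 0% = DMSO wells while the 100% control is not disclosed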
Target sequence (O14672 214-748 limits assumed): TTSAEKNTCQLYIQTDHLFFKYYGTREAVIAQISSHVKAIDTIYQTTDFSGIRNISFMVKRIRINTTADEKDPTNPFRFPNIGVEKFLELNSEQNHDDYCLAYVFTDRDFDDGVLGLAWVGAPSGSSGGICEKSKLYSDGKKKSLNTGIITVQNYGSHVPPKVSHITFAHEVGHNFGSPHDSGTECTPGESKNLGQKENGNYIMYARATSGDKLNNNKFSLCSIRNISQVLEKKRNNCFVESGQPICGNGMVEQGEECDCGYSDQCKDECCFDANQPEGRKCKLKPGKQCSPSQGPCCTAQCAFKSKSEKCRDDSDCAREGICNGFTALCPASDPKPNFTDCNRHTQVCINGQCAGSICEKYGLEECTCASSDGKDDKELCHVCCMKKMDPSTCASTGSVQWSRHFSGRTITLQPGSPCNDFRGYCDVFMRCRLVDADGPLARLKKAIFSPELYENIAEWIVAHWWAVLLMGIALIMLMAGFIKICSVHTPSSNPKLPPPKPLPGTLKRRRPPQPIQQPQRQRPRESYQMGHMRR
Arr AP2 block: human beta-arrestin and AP2 interaction inhibition | FITC-arrestin peptide / GST-AP2 beads, flow cytometry; AP2 beta2 appendage carries R879A mutation | inhibition, % at 10 µM | actives 0.31% (n = 340,000) | AID 504490;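 active means inhibition above a set limit, near 3 SD of compounds lacking own fluorescence, cut at about 54% in these data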;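 further: plate controls were DMSO wells for no effect and 5 µM unlabelled arrestin peptide for full effect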
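System: GST-AP2 R879A bound to glutathione beads, E. coli-expressed. Also added: 50 nM FITC-arrestin peptide. Schedule: compound with beads 12 min RT, then probe 1 h RT. Signal: bead flow cytometry, FITC channel. Read-out basis: percent response.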
ADAM17 inh: ADAM17 inhibition, QFRET primary screen; inhibition, % at 6.95 µM; recombinant ADAM17, EDANS/DABCYL FRET peptide cleavage; P78536; AID 720648; actives 0.83% (n = 370,000);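 active means inhibition above the mean of compounds lying between control limits plus 3 SD, set per campaign, cut at about 8.5% in these data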;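 further: 0% = DMSO-only wells as the low control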
An asterisk follows results filed as active; i = inactive; · = not tested or not shown. The list is not random: actives were taken first. Their share in the collection is about 2.9%.

SMILES	FAS-TE inh	CendR NRP1 mod	CaV13 FRET inh	ADAM10 inh	Arr AP2 block	ADAM17 inh
Cc1nc(CSc2ccc(Br)cc2)cs1	3	20*	-4	3	19	0
O=C(/C=C/c1cccs1)Nc1ccc(N2CCOCC2)c(S(=O)(=O)Nc2cc(Cl)ccc2Cl)c1	25	4	-7	-6	15	-1
NC(=O)C(c1ccc(Cl)cc1)c1ncc(C(F)(F)F)cc1Cl (stereo not given)	6	11	-5	-1	6	0
O=C(CSc1nc(-c2ccco2)cc(C(F)(F)F)n1)Nc1ccc2c(c1)OCO2	14	-6	·	3	1	0
CCOC(=O)C1(C)CCCCCN1C(=O)c1ccc(OC)cc1 (stereo not given)	-5	15	-11	3	·	1
COC(=O)C[C@H]1c2cc(C(F)(F)F)ccc2S(=O)(=O)N1C1CCCCC1	1	14	-5	-5	30	-3
COc1cc(OC)cc(C(=O)c2c(C)c(C#N)c3ccccn23)c1	27	7	-2	-3	-16	0
CCc1ccc(C(=O)NNC(=O)c2cccc(S(=O)(=O)N3CCN(C)CC3)c2)cc1	-8	-10	-5	3	-3	-1
OCCOCCn1c(C(CO)Nc2nc(-c3cccc(Br)c3)cs2)nc2ccccc21 (stereo not given)	5	23*	-8	2	2	3
Cc1cn([C@H]2C[C@H](O)[C@@H](CCC(=O)NCCCn3ccnc3)O2)c(=O)[nH]c1=O	-6	31*	-5	3	-11	5
O=C(c1ccc(F)c(F)c1)N1CCC(Oc2cccnc2)CC1	·	·	·	12	·	-1
CN1CCN(Cc2c(O)ccc3occ(C(=O)c4ccccc4)c23)CC1	-5	1	·	-1	21	-2
CCOC(=O)N1CCN(C(=O)Nc2ccc3nc(C)c(C)nc3c2)CC1	-8	44*	·	i	-1	-196
COc1cc([N+](=O)[O-])ccc1NC(=O)CCCOc1cccc(C)c1	31	20*	-5	4	-2	1
CCOC(=O)c1[nH]c2ccc(OC)cc2c1NC(=O)c1ccc2c(c1)OCO2	3	3	-4	7	-2	-2
COc1ccc(N/N=C(/N=Nc2nc(C)cc(=O)[nH]2)c2ccccc2)cc1	2	44*	·	-7	0	-7
N=c1oc2cc(O)ccc2cc1C(=O)Nc1ccc(Cl)cc1	2	-52	113*	i	3	-282
COC/C=C/C1=CC2=CC(=O)C(C)(OC(=O)c3cnc4ccccc4n3)C(=O)C2=CN1Cc1ccc(OC)cc1 (stereo not given)	1	37*	-9	0	12	5
Cc1cccc(N2N=C(C(=O)N3Cc4ccccc4CC3C(N)=O)CCC2=O)c1 (stereo not given)	-3	14	-2	1	-11	-4
COc1ccc(CNC(=O)Cn2ccc(NC(=O)OCc3ccccc3)nc2=O)cc1	-16	38*	-7	-10	2	0
O=C1NC[C@H](CCCCN2CCN(CCc3ccccc3)C(=O)C2=O)N(CCc2ccccc2)C1=O	-14	-5	-4	-1	·	-5
O=C(CSc1nc(Nc2ccccc2)nc(N2CCOCC2)n1)Nc1ccc([N+](=O)[O-])cc1	43	-2	-8	5	22	-4
CCOC(=O)CC[C@@H]1CC[C@]2(CCCN(C(=O)c3ccco3)C2)O1	·	·	·	3	·	3
CC[C@@H](C)[C@@H](C(=O)N1CCN(C(=O)OC(C)(C)C)CC1)n1cc(CCCN=C(NC(=O)OC(C)(C)C)NC(=O)OC(C)(C)C)nn1	10	26*	-11	-2	0	-2
CCOC(=O)N1CCN(C(=O)C(CC(C)C)NS(=O)(=O)c2ccc(C)cc2)CC1 (stereo not given)	-4	22*	-2	-1	-3	0
SMILES	FAS-TE inh	CendR NRP1 mod	CaV13 FRET inh	ADAM10 inh	Arr AP2 block	ADAM17 inh
O=C1[C@H]2C[C@@]3(n4ccc5ccccc54)c4ccccc4N(S(=O)(=O)c4ccccc4)[C@H]3N2C(=O)CN1Cc1ccccc1	·	·	·	17	·	6
Cc1ccc(C)c(OCC(=O)N/N=C\c2cccn2C)c1	0	35*	-4	-2	14	-2
C[C@H]1COc2cc(NCCCN3CCOCC3)ccc2S(=O)(=O)N1	·	·	-7	-3	·	0
Cc1ccc(Cn2cc(CN(C(C)(C)C)S(=O)(=O)c3ccccc3Br)nn2)cc1	·	·	·	10	·	5
COc1ccc(CN2C(=O)c3cccc4cccc(c34)C2c2nc3ccccc3[nH]2)cc1 (stereo not given)	6	-19	-5	-15	·	-5
CCCCCCCN1C(Nc2ccccc2)=NC[C@@H]1Cc1ccccc1	-124	26*	-5	1	-1	0
Cc1ccc(-c2nnn(CC(=O)N(CC(=O)NC3CCCCC3)c3ccc(F)c(Cl)c3)n2)o1	20	29*	·	-8	11	0
CCOc1ccc(-n2c(Cc3cc(=O)[nH]c(=O)[nH]3)nnc2SC(C)C)cc1	-14	38*	-5	-11	-3	-5
COc1ccc(COc2cc(-c3cccc(OC)c3)nc3ccc(NC(=O)c4ccc(N(C)C)cc4)cc23)cc1	26	28*	·	·	15	·
OCCNc1c2ccccc2nc2ccccc12	-4	-2	51*	i	10	-288
COC(=O)C1=C(C(=O)OC)[C@@H]2N(C)c3ccccc3[C@@]23C[C@@H](CO)N(C(=O)NCCBr)C3=N1	52*	16	-9	2	15	-1
CCC1(c2ccc(OC)cc2)NC(=O)N(CC(=O)NC2CCCCC2C)C1=O (stereo not given)	-5	23*	-6	-23	-3	-2
CC(=O)OC[C@@H]1CN(Cc2cccc(C(F)(F)F)c2)C[C@H](n2cnc3c(N4CCOCC4)ncnc32)O1	16	-25	-9	-16	·	1
CCOC(=O)C1=C(N)Oc2cc(O)ccc2C1c1cccnc1 (stereo not given)	-5	-4	-6	-1	8	-2
CCCCn1nnnc1C(c1cccs1)N1CCN(C/C=C/c2ccccc2)CC1 (stereo not given)	14	6	·	-3	·	2
O=C(COc1ccccc1F)Nc1cc(S(=O)(=O)Nc2cccc(Cl)c2)ccc1O	2	25*	-17	-11	6	4
